From ChEMBL document CHEMBL4145619, “Computer-Assisted Discovery of Retinoid X Receptor Modulating Natural Products and Isofunctional Mimetics” (J Med Chem, 2018)
Activity calls are given as the source filed them. The calls are words filed in the database; no cut-off is given here.

Tests used:
Assay type in all cases: cell-based
[1] = biological target: T1, Retinoic acid receptor RXR-alpha (Homo sapiens) (UniProt P19793); experiment: Transactivation of human Gal4-fused RXRalpha LBD expressed in HEK293T cells at 30 uM after 12 to 14 hrs by dual-glo luciferase assay
T1 sequence (whole entry): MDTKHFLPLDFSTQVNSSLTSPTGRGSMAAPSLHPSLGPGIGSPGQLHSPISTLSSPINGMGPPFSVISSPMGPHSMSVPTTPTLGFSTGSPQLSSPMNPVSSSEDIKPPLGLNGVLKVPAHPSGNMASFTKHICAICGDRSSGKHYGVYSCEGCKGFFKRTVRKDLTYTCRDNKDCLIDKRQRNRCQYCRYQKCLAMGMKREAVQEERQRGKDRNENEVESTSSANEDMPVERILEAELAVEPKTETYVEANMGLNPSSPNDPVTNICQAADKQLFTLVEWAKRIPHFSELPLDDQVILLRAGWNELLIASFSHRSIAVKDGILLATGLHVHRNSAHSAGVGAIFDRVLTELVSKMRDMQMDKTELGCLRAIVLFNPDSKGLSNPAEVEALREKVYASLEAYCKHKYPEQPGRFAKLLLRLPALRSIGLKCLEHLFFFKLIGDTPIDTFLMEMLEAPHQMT
How it was run: (§1)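 Single-concentration selectivity profiling in Gal4-hybrid reporter gene assays in HEK293T cells. Each nuclear receptor construct (RAR, PPAR, LXR, FXR, CAR, VDR, PXR, RXR) was tested at 30 μM.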

[2] = biological target: T2, Peroxisome proliferator-activated receptor alpha (Homo sapiens) (UniProt Q07869); experiment: Transactivation of human Gal4-fused PPARalpha LBD expressed in HEK293T cells at 30 uM after 12 to 14 hrs by dual-glo luciferase assay; how it was run: as §1
T2 sequence (whole entry): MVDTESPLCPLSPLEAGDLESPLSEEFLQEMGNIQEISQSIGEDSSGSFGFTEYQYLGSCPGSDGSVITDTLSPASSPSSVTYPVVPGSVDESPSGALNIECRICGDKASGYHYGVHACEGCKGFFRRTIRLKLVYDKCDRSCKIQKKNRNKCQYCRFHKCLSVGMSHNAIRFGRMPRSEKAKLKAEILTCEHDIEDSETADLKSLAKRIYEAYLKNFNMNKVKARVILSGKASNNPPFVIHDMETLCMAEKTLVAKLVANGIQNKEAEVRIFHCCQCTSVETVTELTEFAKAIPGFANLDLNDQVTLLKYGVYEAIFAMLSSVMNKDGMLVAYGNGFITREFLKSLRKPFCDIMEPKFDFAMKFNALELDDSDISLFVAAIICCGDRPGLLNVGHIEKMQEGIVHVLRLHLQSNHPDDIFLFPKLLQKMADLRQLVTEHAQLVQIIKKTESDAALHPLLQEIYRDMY

[3] = system: HepG2; experiment: Cytotoxicity against human HepG2 cells assessed as reduction in cell viability up to 100 uM after 48 hrs by WST1 assay; conditions: hepg2, 48 h
[4] = biological target: T3, Peroxisome proliferator-activated receptor gamma (Homo sapiens) (UniProt P37231); experiment: Transactivation of human Gal4-fused PPARgamma LBD expressed in HEK293T cells at 30 uM after 12 to 14 hrs by dual-glo luciferase assay; how it was run: as §1
T3 sequence (whole entry): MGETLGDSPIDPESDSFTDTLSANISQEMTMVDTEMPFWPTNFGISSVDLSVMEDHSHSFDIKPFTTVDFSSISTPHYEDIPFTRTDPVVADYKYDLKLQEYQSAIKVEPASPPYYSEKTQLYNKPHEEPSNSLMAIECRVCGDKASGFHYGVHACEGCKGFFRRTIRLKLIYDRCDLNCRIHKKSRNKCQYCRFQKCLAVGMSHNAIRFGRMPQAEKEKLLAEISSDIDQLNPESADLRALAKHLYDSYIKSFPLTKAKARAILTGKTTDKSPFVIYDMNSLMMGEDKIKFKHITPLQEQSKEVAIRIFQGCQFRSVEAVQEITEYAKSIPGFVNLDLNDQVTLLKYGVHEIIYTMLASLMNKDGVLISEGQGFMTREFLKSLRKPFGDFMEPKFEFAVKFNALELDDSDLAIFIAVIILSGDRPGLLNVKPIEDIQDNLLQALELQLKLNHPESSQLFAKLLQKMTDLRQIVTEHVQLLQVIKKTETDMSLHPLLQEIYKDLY

[5] = biological target: Retinoid X receptor (Homo sapiens) (UniProt P28702+P48443+P19793); experiment: Transactivation of RXR in human HepG2 cells assessed as induction of apoE mRNA expression at 30 uM after 8 hrs by qRT-PCR analysis
Retinoid X receptor (Homo sapiens), sequence (P28702 whole entry, looked up, one chain of several): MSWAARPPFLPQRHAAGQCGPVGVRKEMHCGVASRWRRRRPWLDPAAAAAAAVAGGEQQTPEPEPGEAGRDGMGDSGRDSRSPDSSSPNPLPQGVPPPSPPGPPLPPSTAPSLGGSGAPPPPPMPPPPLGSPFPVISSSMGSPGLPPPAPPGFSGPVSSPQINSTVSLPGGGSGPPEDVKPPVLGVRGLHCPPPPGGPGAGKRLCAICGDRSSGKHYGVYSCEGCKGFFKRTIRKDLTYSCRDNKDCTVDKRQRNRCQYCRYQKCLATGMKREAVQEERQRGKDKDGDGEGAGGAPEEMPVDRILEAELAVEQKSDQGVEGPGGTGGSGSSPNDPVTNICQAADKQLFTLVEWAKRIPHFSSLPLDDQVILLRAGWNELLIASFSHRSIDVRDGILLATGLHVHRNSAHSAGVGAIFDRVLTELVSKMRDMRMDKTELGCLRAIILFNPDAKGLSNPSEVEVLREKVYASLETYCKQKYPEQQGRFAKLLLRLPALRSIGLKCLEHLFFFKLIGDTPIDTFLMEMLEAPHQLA
How it was run: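 HepG2 cells were treated and ABCA1 or ApoE mRNA levels measured. Results are given as mean fold induction versus 0.1% DMSO vehicle ± SEM, n = 3. Significance was set at p < 0.05, 0.01 or 0.001.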

[6] = biological target: T4, Retinoic acid receptor RXR-gamma (Homo sapiens) (UniProt P48443); experiment: Transactivation of human Gal4-fused RXRgamma LBD expressed in HEK293T cells after 12 to 14 hrs by dual-glo luciferase assay relative to bexarotene
T4 sequence (whole entry): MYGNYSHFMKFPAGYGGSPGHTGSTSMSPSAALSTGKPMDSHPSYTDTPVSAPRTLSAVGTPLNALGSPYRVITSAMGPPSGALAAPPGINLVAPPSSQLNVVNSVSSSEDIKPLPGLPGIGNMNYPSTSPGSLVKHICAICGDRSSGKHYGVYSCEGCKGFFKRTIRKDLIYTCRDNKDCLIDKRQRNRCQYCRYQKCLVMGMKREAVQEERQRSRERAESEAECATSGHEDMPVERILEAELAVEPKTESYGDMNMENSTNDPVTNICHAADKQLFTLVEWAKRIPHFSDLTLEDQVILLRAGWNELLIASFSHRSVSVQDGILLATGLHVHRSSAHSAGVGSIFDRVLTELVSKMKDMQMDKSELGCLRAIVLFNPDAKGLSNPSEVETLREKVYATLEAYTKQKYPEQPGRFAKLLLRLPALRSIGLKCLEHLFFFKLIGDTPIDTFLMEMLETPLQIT

Activity [1]: Active
Activity [2]: inactive
Activity [4]: inactive
Activity [5]: Active
fold change (FC) [6]: 4
SMILES: CC1=C2[C@H](/C=C(\C)C(=O)O)CC[C@@H](C)[C@H]2CC1 [VALERENIC ACID]
Activity [3]: Non-Toxic
